From ChEMBL document CHEMBL1143359, “Synthesis and in vitro anti-proliferative activity of beta-elemene monosubstituted derivatives in HeLa cells mediated through arrest of cell cycle at the G1 phase” (Bioorg Med Chem, 2009)
Calls of active or inactive are those of the source. The calls are words filed in the database; no cut-off is given here.

Assays:
Assay type in all cases: functional, cell-based
HeLa [1] = assay: Cell cycle arrest in human HeLa cells assessed as increase in G1 phase cells after 24 hrs by flow cytometry using propidium iodide staining
Procedure, shortened: (§1)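 After 24 h drug exposure at 37 °C, HeLa cells were trypsinized. About 1 × 10⁶ cells were washed twice in cold PBS and fixed overnight in chilled 75% methanol at −20 °C. DNA content was measured by propidium iodide flow cytometry, and the percentage of cells in each cycle phase was calculated. Untreated cultures served as controls.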

HeLa [2] = assay: Antiproliferative activity against human HeLa cells after 24 hrs by WST-1 assay
Procedure, shortened: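 HeLa cells grown in RPMI 1640 with 10% inactivated FBS, penicillin, streptomycin and L-glutamine at 37 °C under 5% CO2. They were trypsinized, seeded at 5 × 10³ cells/well, and left 12 h. Compounds were added at five concentrations for 24 h. WST-1 was added and absorbance read at 450 nm. IC50 was calculated from absorbance.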

HeLa [3] = assay: Decrease in Rb phosphorylation in human HeLa cells after 24 hrs by Western blotting
Procedure, shortened: (§2)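 HeLa cells were treated 24 h, trypsinized, washed in ice-cold PBS and lysed on ice in RIPA with PMSF. Lysates were clarified at 12,000 rpm, 4 °C, 15 min, and protein was measured by Bradford. Extracts ran on 12% SDS–PAGE onto PVDF, with milk/Tween blocking for 2 h. Rabbit anti-cyclin D1 and anti-Rb (1:100) and biotinylated anti-rabbit (1:400) were each applied 1 h at 37 °C, with ABC detection. β-actin was the loading control.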

HeLa [4] = assay: Cell cycle arrest in human HeLa cells assessed as decrease in S phase cells after 24 hrs by flow cytometry using propidium iodide staining; procedure, shortened: as §1
HeLa [5] = assay: Decrease in Rb protein expression in human HeLa cells after 24 hrs by Western blotting; procedure, shortened: as §2
HeLa [6] = assay: Cell cycle arrest in human HeLa cells assessed as decrease in G2-M phase cells after 24 hrs by flow cytometry using propidium iodide staining; procedure, shortened: as §1
HeLa [7] = assay: Decrease in CyclinD1 protein expression in human HeLa cells after 24 hrs by Western blotting; procedure, shortened: as §2

IC50 (HeLa [2]) | Structure (SMILES) | Activity (HeLa [1]) | other results
106 µM | C=C[C@]1(C)CC[C@@H](C(=C)COCC)C[C@H]1C(=C)C | Active | –
236 µM | C=C[C@]1(C)CC[C@@H](C(=C)C)C[C@H]1C(=C)C | Active | –
238 µM | C=C[C@]1(C)CC[C@@H](C(=C)COCCOC)C[C@H]1C(=C)C | Active | –
0.52 µM | C=C[C@]1(C)CC[C@@H](C(=C)CNC2CCCC2)C[C@H]1C(=C)C | Active | –
25.4 µM | C=C[C@]1(C)CC[C@@H](C(=C)CNC(C)(C)C)C[C@H]1C(=C)C | Active | –
266 µM | C=C[C@]1(C)CC[C@@H](C(=C)COCCCC)C[C@H]1C(=C)C | Active | –
212 µM | C=C[C@]1(C)CC[C@@H](C(=C)COC)C[C@H]1C(=C)C | Active | –
10.8 µM | C=C[C@]1(C)CC[C@@H](C(=C)CNCCCC)C[C@H]1C(=C)C | Active | Activity (HeLa [3]): Active; Activity (HeLa [4]): Active; Activity (HeLa [5]): inactive; Activity (HeLa [6]): Active; Activity (HeLa [7]): Active
14.3 µM | C=C[C@]1(C)CC[C@@H](C(=C)CN(CC)CC)C[C@H]1C(=C)C | Active | –
5.9 µM | C=C[C@]1(C)CC[C@@H](C(=C)CNC2CCCCCCC2)C[C@H]1C(=C)C | Active | –
0.04 µM | C=C[C@]1(C)CC[C@@H](C(=C)CNC(C)C)C[C@H]1C(=C)C | Active | –
3.39 µM | C=C[C@]1(C)CC[C@@H](C(=C)CNC2CCCCC2)C[C@H]1C(=C)C | Active | –
15.7 µM | C=C[C@]1(C)CC[C@@H](C(=C)Cn2ccnc2)C[C@H]1C(=C)C | Active | –
